Values joined by “and” are separate entries in the source; they are usually repeats but may differ in a detail not shown here. Equal values may be shown once.
Legend:
[1] = target: T1, DGKα (Rattus norvegicus, UniProt P51556); test: Kinase assay with purified DGKα and PC:DAG:PS liposomes; assay type: biochemical; conditions: for Vmax (ATP): ATP-dependent activity, 5 mol% DAG; for Vmax (DAG): DAG-dependent activity, 1 mM ATP; for Decrease of Vmax of purified DGKα: 0.5 mol% drug
How it was run: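 Rat FLAG-DGKα was expressed in HeLa cells by adenovirus (72 h) and purified on FLAG M2 beads. Reactions contained buffer B (MOPS pH 7.5), 1 mM CaCl2, 1 mM DTT and 4.75 mM PC:PS:DAG liposomes (5 mol% DAG), with test compound built into the liposomes at 0.5 or 2.0 mol% or added from DMSO. Reactions with [γ32P]-ATP ran 15 min at 25°C. Km and Vmax came from Michaelis-Menten non-linear regression.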

[2] = target: T1, DGKα; test: Kinase assay with HEK 293T cell homogenate over-expressing DGKα; assay type: biochemical
How it was run: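 Each reaction held 5 μg homogenate protein, 2 mM extruded PC:PS:DAG liposomes (10 mol% dioleoyl, dioctanoyl or stearoyl-arachidonoyl DAG), buffer B, 1 mM DTT, 1 mM CaCl2 and 1 mM [γ32P]-ATP, run 20 min at 30°C. Test compounds came from DMSO stocks. 32P-PA was counted, normalized to GFP lysate and to DMSO control; IC50 from log[inhibitor] versus normalized response.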

[3] = target: DGKβ (Rattus norvegicus, UniProt P49621); test: Kinase assay with HEK 293T cell homogenate over-expressing DGKβ; assay type: biochemical; conditions: 20 μM inhibitor, dioleoyl DAG liposomes
How it was run: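 Reactions contained 5 μg homogenate, 2 mM liposomes (10 mol% dioleoyl DAG, 40 mol% PS, 50 mol% PC), buffer B, 1 mM DTT, 1 mM CaCl2 and [γ32P]-ATP, 20 min at 30°C. Test compound was added from DMSO. Organic-phase 32P was counted and expressed as percent of DMSO control after subtracting the GFP-lysate background.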

[4] = target: DGKδ (Homo sapiens, UniProt Q16760); test: Kinase assay with HEK 293T cell homogenate over-expressing DGKδ; assay type: biochemical; conditions: 20 μM inhibitor, dioleoyl DAG liposomes
How it was run: (§1)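 Reactions without CaCl2 contained 5 μg homogenate, 2 mM liposomes (10 mol% dioleoyl DAG, 40 mol% PS, 50 mol% PC), buffer B, 1 mM DTT and [γ32P]-ATP, 20 min at 30°C. Test compound was added from DMSO. Extracted 32P-lipid was counted, GFP-lysate normalized, and expressed as percent of DMSO control.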

[5] = target: DGKι (Homo sapiens, UniProt O75912); test: Kinase assay with HEK 293T cell homogenate over-expressing DGKι; assay type: biochemical
[6] = target: DGKθ (Homo sapiens, UniProt P52824); test: Kinase assay with HEK 293T cell homogenate over-expressing DGKθ; assay type: biochemical; conditions: 20 μM inhibitor, dioleoyl DAG liposomes
How it was run: as §1

[7] = tested on: PKC; test: PKC activation: phosphorylation of PKC substrates by western blot in HeLa cells; assay type: cell-based, human
How it was run: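 HeLa cells were grown in DMEM with 5% FBS and treated 30 min with 4 or 40 μM test compound or 100 nM PMA, with or without 1 h pretreatment with 500 nM bisindolylmaleimide II. In separate runs, a 5-HT2AR agonist (10 μM, 6 h) was given with or without 40 μM antagonist. Lysates (50 μg) were immunoblotted for phospho-(Ser) PKC substrates; four independent experiments were quantified.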

[8] = tested on: PKC; test: PKC activation: phosphorylation of PKC substrates by western blot in U87 cells; assay type: cell-based, human; conditions: treatment for 30 min
How it was run: (§2)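 Glioblastoma cells were treated 30 min with 4 or 40 μM test compound or 100 nM PMA, with or without 1 h pretreatment with 500 nM bisindolylmaleimide II. Cleared Triton lysates (50 μg) were run on 8.75% SDS-PAGE and probed with phospho-(Ser) PKC substrate antibody, detected by alkaline phosphatase chemiluminescence. Three independent experiments were quantified.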

[9] = tested on: PKC; test: PKC activation: phosphorylation of PKC substrates by western blot in U251 cells; assay type: cell-based, human; conditions: treatment for 30 min
How it was run: as §2

[10] = cited from earlier work
[11] = target: T2, 5-HT1A (Homo sapiens, UniProt P08908); test: Radioligand competition binding assay
T2 sequence (P08908 1-422): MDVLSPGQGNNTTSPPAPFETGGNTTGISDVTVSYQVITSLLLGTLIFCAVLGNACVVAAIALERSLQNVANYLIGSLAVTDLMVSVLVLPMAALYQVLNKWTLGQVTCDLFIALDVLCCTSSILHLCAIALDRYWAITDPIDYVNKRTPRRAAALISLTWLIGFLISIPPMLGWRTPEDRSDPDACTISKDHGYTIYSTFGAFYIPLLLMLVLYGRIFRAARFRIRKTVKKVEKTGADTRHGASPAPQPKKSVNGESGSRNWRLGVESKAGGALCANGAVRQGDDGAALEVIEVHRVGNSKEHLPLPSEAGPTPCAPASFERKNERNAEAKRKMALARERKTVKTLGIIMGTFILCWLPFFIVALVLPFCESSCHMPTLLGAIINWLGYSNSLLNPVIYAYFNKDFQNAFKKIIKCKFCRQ

[12] = target: 5-HT1B (Homo sapiens, UniProt P28222); test: Radioligand competition binding assay; conditions: read-out: Percent Inhibition of Binding 5-HT1B
How it was run: (§3)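 Run by the NIMH PDSP as radioligand competition binding assays. The primary screen used 10 μM test compound and reported mean percent inhibition of radioligand binding (n=4); above 50% counted as significant. At those receptors, IC50 values came from non-linear regression of competition binding isotherms and were converted to Ki with the Cheng-Prusoff equation.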

[13] = target: T3, 5-HT1D (Homo sapiens, UniProt P28221); test: Radioligand competition binding assay
How it was run: as §3

[14] = target: T4, 5-HT2A (Homo sapiens, UniProt P28223); test: Radioligand competition binding assay
[15] = target: T5, 5-HT2B (Homo sapiens, UniProt P41595); test: Radioligand competition binding assay
[16] = target: T6, 5-HT2C (Homo sapiens, UniProt P28335); test: Radioligand competition binding assay
T6 sequence (P28335 33-458): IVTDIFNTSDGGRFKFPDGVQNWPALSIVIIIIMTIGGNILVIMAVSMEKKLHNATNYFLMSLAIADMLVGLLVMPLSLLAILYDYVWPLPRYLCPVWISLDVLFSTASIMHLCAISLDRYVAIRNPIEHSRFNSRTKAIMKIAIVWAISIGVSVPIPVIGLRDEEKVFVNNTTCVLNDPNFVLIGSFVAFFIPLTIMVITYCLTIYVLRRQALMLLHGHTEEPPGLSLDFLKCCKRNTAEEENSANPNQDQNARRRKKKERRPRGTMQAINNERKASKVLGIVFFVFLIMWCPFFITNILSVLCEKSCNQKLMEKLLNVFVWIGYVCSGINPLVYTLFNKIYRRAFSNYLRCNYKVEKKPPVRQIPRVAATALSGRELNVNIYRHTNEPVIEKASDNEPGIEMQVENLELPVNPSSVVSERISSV

[17] = target: 5-HT3 (Homo sapiens, UniProt P46098); test: Radioligand competition binding assay; conditions: read-out: Percent Inhibition of Binding 5-HT3
How it was run: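 Run by the NIMH PDSP as a radioligand competition binding primary screen. Test compounds were applied at 10 μM, and the read-out was mean percent inhibition of radioligand binding (n=4).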

[18] = target: 5-HT5A (Homo sapiens, UniProt P47898); test: Radioligand competition binding assay
How it was run: as §3

[19] = target: 5-HT6 (Homo sapiens, UniProt P50406); test: Radioligand competition binding assay
How it was run: as §3

[20] = target: T7, 5-HT7 (Homo sapiens, UniProt P34969); test: Radioligand competition binding assay
How it was run: as §3

[21] = target: T3, 5-HT1D; test: Antagonist functional assay; assay type: cell-based; conditions: read-out: Percent Inhibition of Agonist Response 5-HT1D
How it was run: (§4)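 Run by the NIMH PDSP as cell-based antagonist-mode functional assays. Test compounds were applied at 10 μM. The read-out was percent inhibition of the response to an EC90 concentration of a reference agonist; that concentration was determined empirically for each receptor.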

[22] = target: T4, 5-HT2A; test: Antagonist functional assay; assay type: cell-based; conditions: read-out: Percent Inhibition of Agonist Response 5-HT2A
How it was run: as §4

[23] = target: T5, 5-HT2B; test: Antagonist functional assay; assay type: cell-based; conditions: read-out: Percent Inhibition of Agonist Response 5-HT2B
How it was run: as §4

[24] = target: T6, 5-HT2C; test: Antagonist functional assay; assay type: cell-based; conditions: read-out: Percent Inhibition of Agonist Response 5-HT2C
How it was run: as §4

[25] = target: T7, 5-HT7; test: Antagonist functional assay; assay type: cell-based; conditions: read-out: Percent Inhibition of Agonist Response 5-HT7
How it was run: as §4

[26] = tested on: 5-HTRs; test: Agonist functional assays at 5 serotonin receptors; assay type: cell-based; conditions: 5 receptors where low Ki values were observed; data not shown

T4 sequence (P28223 whole entry, species assumed): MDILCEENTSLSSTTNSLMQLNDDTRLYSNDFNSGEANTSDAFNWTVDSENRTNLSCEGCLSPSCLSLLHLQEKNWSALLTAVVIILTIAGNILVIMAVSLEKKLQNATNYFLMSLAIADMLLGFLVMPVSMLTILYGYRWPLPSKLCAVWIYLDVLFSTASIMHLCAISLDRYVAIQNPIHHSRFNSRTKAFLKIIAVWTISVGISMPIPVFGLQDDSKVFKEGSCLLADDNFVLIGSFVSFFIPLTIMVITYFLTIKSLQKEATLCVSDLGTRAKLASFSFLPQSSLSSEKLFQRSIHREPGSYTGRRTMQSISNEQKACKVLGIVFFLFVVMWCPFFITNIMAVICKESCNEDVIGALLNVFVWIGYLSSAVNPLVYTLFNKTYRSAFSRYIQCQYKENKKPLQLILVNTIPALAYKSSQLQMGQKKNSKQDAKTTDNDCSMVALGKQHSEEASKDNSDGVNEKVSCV
T3 sequence (P28221 whole entry, species assumed): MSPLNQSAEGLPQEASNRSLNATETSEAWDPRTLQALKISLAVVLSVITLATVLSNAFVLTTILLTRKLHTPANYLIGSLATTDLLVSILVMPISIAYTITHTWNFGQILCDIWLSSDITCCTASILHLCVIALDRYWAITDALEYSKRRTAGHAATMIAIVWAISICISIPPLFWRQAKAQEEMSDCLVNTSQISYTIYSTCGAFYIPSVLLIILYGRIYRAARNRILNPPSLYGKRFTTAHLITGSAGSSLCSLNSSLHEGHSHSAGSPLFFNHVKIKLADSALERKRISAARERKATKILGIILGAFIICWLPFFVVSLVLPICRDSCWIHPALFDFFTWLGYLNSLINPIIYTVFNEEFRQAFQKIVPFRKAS
T5 sequence (P41595 whole entry, species assumed): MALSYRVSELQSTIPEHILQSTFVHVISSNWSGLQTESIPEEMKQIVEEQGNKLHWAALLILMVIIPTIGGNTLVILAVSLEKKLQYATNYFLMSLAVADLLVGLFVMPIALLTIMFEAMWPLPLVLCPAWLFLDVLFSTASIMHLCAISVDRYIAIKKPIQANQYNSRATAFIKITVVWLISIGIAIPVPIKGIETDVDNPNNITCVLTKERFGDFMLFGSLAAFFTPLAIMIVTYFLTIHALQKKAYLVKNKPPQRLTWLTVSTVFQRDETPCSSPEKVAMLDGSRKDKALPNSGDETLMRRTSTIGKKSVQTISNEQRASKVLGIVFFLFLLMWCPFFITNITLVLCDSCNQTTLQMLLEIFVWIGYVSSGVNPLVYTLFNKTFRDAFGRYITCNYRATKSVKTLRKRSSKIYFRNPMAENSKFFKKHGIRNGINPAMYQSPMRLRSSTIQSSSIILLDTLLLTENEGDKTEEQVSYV
T1 sequence (P51556 whole entry): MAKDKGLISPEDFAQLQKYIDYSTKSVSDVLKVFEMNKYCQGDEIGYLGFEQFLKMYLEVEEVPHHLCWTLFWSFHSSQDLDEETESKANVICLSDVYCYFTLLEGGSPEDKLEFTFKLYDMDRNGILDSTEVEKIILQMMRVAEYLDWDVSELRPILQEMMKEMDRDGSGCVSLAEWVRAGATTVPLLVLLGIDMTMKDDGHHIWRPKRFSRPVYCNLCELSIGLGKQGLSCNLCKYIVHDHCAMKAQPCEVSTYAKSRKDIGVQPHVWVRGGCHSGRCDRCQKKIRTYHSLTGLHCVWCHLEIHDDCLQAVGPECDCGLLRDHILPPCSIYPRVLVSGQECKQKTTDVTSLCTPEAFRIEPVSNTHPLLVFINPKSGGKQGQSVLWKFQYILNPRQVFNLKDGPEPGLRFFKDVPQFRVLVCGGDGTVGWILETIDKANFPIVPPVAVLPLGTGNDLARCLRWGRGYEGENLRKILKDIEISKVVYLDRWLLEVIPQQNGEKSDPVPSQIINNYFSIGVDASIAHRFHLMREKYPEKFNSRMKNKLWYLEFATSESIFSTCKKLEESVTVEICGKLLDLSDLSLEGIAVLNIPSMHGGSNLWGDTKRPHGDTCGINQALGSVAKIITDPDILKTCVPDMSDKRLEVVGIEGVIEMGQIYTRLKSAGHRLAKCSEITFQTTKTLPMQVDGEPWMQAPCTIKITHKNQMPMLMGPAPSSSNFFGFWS
T7 sequence (P34969 whole entry, species assumed): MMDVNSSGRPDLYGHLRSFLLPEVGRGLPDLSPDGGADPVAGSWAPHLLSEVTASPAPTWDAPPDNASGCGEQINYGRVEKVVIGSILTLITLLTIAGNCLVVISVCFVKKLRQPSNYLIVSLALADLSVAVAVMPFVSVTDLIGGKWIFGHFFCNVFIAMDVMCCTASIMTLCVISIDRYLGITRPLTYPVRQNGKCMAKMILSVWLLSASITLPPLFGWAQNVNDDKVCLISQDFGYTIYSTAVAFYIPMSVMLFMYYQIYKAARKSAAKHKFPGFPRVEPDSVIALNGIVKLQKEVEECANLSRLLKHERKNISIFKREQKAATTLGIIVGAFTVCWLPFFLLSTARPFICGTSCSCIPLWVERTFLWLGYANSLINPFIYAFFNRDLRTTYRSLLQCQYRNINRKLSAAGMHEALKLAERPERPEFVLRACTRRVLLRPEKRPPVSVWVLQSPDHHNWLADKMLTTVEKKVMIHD
Sequence of DGKι (O75912 1-1065 isoform O75912-1): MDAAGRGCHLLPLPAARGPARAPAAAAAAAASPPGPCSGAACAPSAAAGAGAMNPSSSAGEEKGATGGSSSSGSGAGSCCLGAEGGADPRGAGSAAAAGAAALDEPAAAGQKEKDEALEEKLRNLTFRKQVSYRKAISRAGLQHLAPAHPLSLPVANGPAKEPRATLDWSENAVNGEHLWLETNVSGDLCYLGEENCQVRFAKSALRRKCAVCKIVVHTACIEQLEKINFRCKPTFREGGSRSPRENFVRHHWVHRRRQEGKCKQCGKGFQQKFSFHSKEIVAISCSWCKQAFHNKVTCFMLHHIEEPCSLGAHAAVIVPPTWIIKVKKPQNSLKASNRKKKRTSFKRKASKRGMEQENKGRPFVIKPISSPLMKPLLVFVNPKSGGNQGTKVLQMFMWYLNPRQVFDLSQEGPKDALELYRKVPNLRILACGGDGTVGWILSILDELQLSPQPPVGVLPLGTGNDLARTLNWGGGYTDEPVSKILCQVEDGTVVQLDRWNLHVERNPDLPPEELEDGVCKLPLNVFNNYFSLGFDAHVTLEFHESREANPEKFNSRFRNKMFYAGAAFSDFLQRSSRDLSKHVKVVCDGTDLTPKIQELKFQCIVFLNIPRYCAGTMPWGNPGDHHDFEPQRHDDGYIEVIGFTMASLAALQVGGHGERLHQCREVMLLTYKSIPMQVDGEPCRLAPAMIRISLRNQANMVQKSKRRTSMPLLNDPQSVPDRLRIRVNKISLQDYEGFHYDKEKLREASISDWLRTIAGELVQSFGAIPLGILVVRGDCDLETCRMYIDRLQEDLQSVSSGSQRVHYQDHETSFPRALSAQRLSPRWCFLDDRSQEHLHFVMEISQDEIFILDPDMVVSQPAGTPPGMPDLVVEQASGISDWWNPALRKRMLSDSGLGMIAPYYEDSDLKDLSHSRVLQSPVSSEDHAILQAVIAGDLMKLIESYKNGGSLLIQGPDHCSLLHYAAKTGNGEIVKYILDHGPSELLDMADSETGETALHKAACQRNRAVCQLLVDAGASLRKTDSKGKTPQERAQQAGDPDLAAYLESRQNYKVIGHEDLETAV
Sequence of 5-HT6 (P50406 whole entry, species assumed): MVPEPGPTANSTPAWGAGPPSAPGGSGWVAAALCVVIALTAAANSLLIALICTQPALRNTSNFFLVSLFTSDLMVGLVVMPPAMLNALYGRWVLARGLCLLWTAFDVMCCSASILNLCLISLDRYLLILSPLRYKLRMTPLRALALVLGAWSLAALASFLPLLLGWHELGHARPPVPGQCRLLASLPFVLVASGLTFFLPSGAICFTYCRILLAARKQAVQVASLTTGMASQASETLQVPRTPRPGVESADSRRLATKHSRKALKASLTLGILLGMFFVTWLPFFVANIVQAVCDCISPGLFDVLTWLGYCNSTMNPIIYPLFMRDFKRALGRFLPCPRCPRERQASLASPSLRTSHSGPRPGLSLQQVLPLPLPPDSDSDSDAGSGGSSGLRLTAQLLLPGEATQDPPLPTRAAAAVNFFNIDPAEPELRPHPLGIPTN
Sequence of 5-HT5A (P47898 whole entry, species assumed): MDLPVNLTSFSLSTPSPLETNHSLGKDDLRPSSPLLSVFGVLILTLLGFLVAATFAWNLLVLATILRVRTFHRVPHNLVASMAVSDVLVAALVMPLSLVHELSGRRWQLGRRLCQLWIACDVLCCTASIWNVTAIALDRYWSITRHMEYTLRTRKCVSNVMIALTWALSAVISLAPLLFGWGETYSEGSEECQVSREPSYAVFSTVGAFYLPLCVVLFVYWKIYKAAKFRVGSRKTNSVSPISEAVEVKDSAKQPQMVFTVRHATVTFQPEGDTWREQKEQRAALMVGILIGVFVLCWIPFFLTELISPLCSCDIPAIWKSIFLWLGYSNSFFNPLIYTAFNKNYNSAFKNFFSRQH
Sequence of 5-HT3 (P46098 24-478, species assumed): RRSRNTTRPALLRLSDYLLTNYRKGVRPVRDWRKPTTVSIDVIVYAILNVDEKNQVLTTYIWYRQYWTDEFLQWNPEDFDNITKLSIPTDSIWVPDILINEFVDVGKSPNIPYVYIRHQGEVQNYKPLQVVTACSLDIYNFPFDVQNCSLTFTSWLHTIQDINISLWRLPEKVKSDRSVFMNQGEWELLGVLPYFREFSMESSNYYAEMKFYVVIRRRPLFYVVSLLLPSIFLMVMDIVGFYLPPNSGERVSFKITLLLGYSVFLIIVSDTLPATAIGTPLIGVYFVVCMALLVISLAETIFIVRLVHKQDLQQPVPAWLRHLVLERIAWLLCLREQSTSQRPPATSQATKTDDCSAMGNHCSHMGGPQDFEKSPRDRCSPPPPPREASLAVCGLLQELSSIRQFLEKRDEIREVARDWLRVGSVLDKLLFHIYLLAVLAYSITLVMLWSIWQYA

## Cc1nc2sccn2c(=O)c1CCN1CCC(=C(c2ccc(F)cc2)c2ccc(F)cc2)CC1 [ritanserin]
[1]; 0.5 mol% drug in liposomes
  Vmax (ATP): 20 ± 1 nmol/min/mg
  Vmax (DAG): 17 ± 2 nmol/min/mg
[1]; in the context of ATP
  Decrease of Vmax of purified DGKα: greater than 50%
[1]; in the context of DAG
  Decrease of Vmax of purified DGKα: greater than 50%
[1]; 2.0 mol% drug in liposomes
  Vmax (ATP): 12 ± 0.01 ^† nmol/min/mg
  Vmax (DAG): 11 ± 2 nmol/min/mg
[2]
  IC50: ~15000 nM
[2]; 20 μM inhibitor, liposomes with dioleoyl DAG, cell homogenate
  Activity of DGKα, percent of control: decreased by about half
[2]; 20 μM, liposomes containing dioctanoyl or stearoyl arachidonoyl DAG
  Potency against DGKα with other DAG species: similarly potent
[3]
  Activity of DGKβ, percent of control: not detectably inhibited
[4]
  Activity of DGKδ, percent of control: not detectably inhibited
[5]; 20 μM inhibitor, dioleoyl DAG liposomes, cell homogenate
  Activity of DGKι, percent of control: not detectably inhibited
[5]; IC50 for DGKι, cell homogenate, 1 mM ATP, 10 mol% DAG
  IC50: 55000 to 65000 nM and ~60000 nM
[5]; fold higher than IC50 for DGKα
  IC50 for DGKι relative to IC50 for DGKα: 2–3 fold
[6]
  Activity of DGKθ, percent of control: not detectably inhibited
[7]; 40 μM, 30 min
  Increase in phosphorylation of PKC downstream targets: about 2.5 fold
[8]
  Activation of PKC: activate PKC
[9]
  Activation of PKC: not in U251 cells
[10]
  Adverse side effects: few adverse side effects
  Oral bioavailability: orally bioavailable
[10]; in humans
  half-life: approximately 40 hours

## COc1cc(Br)c(OC)c2c1[C@H](CN)C2 [TCB-2]
[7]; 10 μM TCB-2 for 6 h
  PKC activity: significant elevation of PKC activity

## O=c1c2ccccc2[nH]c(=S)n1CCN1CCC(=C(c2ccc(F)cc2)c2ccc(F)cc2)CC1 [R59949, 3-[2-(4-[bis-(4-fluorophenyl)methylene]-1-piperidinyl)ethyl]-2,3-dihydro-2-thioxo-4(1H)quinazolinone]
[11]
  Ki: 2000 nM
[11]; read-out: Percent Inhibition of Binding 5-HT1A
  inhibition at 10 µM: 61.1%
[12]
  inhibition at 10 µM: 20.3%
[13]
  Ki: 64.5 nM
[13]; read-out: Percent Inhibition of Binding 5-HT1D
  inhibition at 10 µM: 76.7%
[14]
  Ki: 9.2 nM
[14]; read-out: Percent Inhibition of Binding 5-HT2A
  inhibition at 10 µM: 94.2%
[15]
  Ki: 80 nM
[15]; read-out: Percent Inhibition of Binding 5-HT2B
  inhibition at 10 µM: 96.9%
[16]
  Ki: 46 nM
[16]; read-out: Percent Inhibition of Binding 5-HT2C
  inhibition at 10 µM: 72.2%
[17]
  inhibition at 10 µM: 0.7%
[18]
  Ki: 3250 nM
[18]; read-out: Percent Inhibition of Binding 5-HT5A
  inhibition at 10 µM: 71.6%
[19]
  Ki: 3070 nM
[19]; read-out: Percent Inhibition of Binding 5-HT6
  inhibition at 10 µM: 71.8%
[20]
  Ki: 681 nM
[20]; read-out: Percent Inhibition of Binding 5-HT7
  inhibition at 10 µM: 82.8%
[21]
  inhibition at 10 µM: 136%
[22]
  inhibition at 10 µM: 101%
[23]
  inhibition at 10 µM: 99.4%
[24]
  inhibition at 10 µM: 28.1%
[25]
  inhibition at 10 µM: 32.9%
[26]
  Agonist activity at 5-HTRs: very low to no activity

## CCCCCCCCCCCCCC(=O)O[C@@H]1[C@@H](C)[C@@]2(O)[C@@H](C=C(CO)C[C@]3(O)C(=O)C(C)=C[C@@H]23)[C@@H]2C(C)(C)[C@]12OC(C)=O [PMA, Phorbol 12-myristate 13-acetate]
[7]; 100 nM PMA, 30 min
  Increase in phosphorylation of PKC downstream targets: greater than 3 fold

## CN1CCCC1CCn1cc(C2=C(c3c[nH]c4ccccc34)C(=O)NC2=O)c2ccccc21 (centres unmarked) [bis, bisindolylmaleimide II]
[7]; 500 nM bis alone for 1 h
  Change in basal PKC activity: did not see any changes in basal PKC activity

## O=C(c1ccc(F)cc1)C1CCN(CCn2c(=O)[nH]c3ccccc3c2=O)CC1 [ketanserin]
[1]
  IC50: 264000 nM
[7]; 40 μM ketanserin co-treatment with 10 μM TCB-2 for 6 h
  Effect on TCB-2-induced PKC activation: inhibited the ability of TCB-2 to activate PKC
[7]; 40 μM ketanserin, 30 min
  Activation of PKC: no activation of PKC was observed
[8]
  Activation of PKC: does not activate PKC
[9]
  Activation of PKC: does not activate PKC
